Screening data (PubChem)
ARFGAP1 inhibitor: inhibitors of rat ARFGAP1 GAP activity, primary screen, biochemical, fluorescence polarization, GDP tracer | ADP-ribosylation factor GTPase-activating protein 1 (Rattus norvegicus), Q62848 | Arfgap1-stimulated ARF1 GTP hydrolysis, GDP FP detection | inhibition, % at 16.5 µM | 0.26% of 360,000 active;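 active = inhibition above a per-plate limit, mean inhibition of low control wells plus 3 SD, cut at about 25% in these data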
Target sequence (Q62848 1-136 limits assumed): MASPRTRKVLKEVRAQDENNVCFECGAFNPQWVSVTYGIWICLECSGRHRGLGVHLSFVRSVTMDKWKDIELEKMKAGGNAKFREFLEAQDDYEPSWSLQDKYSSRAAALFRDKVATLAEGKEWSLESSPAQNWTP
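Repeats: one replicate per compound; assay system: rat Arfgap1 catalytic domain, aa 1-136; times: enzyme reaction 120 min at 25 °C after 20 min preincubation; detection: FP of antibody-bound GDP Alexa 633 tracer, ex 620/em 688 nm; benchmarks: high control wells lacking Arfgap1, low control full reaction with DMSO; reagent: human ARF1(Δ1-17)-GTP substrate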
NadD inh: inhibitors of S. aureus NadD, primary screen, biochemical, colorimetric, uHTS. 0.78% of 360,000 active. AID 602399, 2012. Nicotinate-nucleotide adenylyltransferase NadD (Staphylococcus aureus N315). inhibition, % at 20 µM. purified NadD enzyme, colorimetric absorbance read-out; in the data active = inhibition above about 26%
rCAG binder: binders of r(CAG) RNA repeats, primary screen, biochemical, fluorescence; r(CAG) RNA repeat, TO-PRO-1 dye displacement fluorescence; inhibition, % at 3 µM; 1.3% of 370,000 active; AID 651821, 2012;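 active = inhibition above the plate cutoff, the mean of all test compounds on that plate plus 3 SD, cut at about 35% in these data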;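 also: higher means more dye released from RNA so lower well fluorescence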
ASAP1 GAP inh: inhibitors of human ASAP1 ArfGAP activity, primary screen, biochemical, fluorescence polarization | Arf-GAP with SH3 domain, ANK repeat and PH domain-containing protein 1 (Homo sapiens), … | ASAP1-stimulated ARF1 GTP hydrolysis, GDP FP detection | inhibition, % at 16.5 µM | 0.19% of 360,000 active | AID 624377, 2012; in the data active = inhibition above about 25%
Target sequence (Q9ULH1 325-724 limits assumed): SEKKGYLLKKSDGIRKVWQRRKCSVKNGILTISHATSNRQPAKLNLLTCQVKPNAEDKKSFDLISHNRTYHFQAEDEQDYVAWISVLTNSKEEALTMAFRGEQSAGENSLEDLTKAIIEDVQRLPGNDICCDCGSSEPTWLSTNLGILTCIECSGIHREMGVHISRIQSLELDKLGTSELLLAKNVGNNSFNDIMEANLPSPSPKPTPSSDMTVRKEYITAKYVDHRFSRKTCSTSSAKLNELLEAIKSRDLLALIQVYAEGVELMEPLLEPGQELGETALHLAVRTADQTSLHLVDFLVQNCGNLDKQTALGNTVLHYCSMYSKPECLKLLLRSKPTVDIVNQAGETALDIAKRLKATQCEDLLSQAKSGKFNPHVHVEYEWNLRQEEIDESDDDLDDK
NadD conf: inhibitors of S. aureus NadD, confirmation, biochemical, colorimetric, single concentration; shares compounds with NadD inh; purified S. aureus NadD, colorimetric enzyme assay; inhibition, % at 20 µM; 13% of 2,000 active; AID 624309, 2012; in the data active = inhibition mostly above about 42%, no sharp cut-off; inactive = mostly below about 42%
Large screens that a line does not name were inactive (follow-up assays come after a bar, where shown). This is a sample that favours compounds with a hit; in the whole collection about 2.2% have one here.

COc1ccc(-c2sc3ccc(OC)cc3c2-c2ccc(O)cc2)cc1	none
COC(=O)[C@]12C[C@H](CC(=O)N3CCCCC3)C(=O)N(Cc3ccco3)C1=C[C@H](COCc1ccccc1)O[C@@H]2C	none (no result: ARFGAP1 inhibitor, NadD inh, ASAP1 GAP inh)
COc1ccc(/C=C/C(=O)NC(=S)NNC(=O)[C@H]2C[C@@H]2c2ccccc2)cc1OC	NadD inh 58.6 | NadD conf inactive
Brc1ccc(-c2csc(Nc3nc(-c4ccc(Br)cc4)cs3)n2)cc1	NadD inh 30 | NadD conf inactive
COc1cccc(CC(=O)NCC2CCN(C(=O)C(=O)c3cccs3)CC2)c1	none (no result: NadD inh)
COC(=O)C1CN(Cc2cn(Cc3ccccc3)nn2)CCS(=O)(=O)N1Cc1ccc(OC)cc1 (centres undefined)	none (no result: ARFGAP1 inhibitor, NadD inh, ASAP1 GAP inh)
CCOc1ccc(NC(=S)NNc2ccnc3cc(Cl)ccc23)cc1	none
CCOC(=O)C1=C[C@@H](C(C)(C)C)N(S(=O)(=O)c2ccc(C)cc2)[C@H]1c1ccccc1	none
COc1cc(C(=O)OC(C)CN2CCN(C)CC2)cc(OC)c1OC (centres undefined)	none
CC(C)N1CCC1(C)C(=O)Nc1cccc(C#N)c1 (centres undefined)	none
Cc1cc2cc(CNC(=O)Nc3cccc(Cl)c3)ccc2n1C	NadD inh 34 | NadD conf inactive
O=C(Cn1c(=O)c2c3c(sc2n(Cc2ccccc2)c1=O)CCCC3)NCCO	none
CNC(=S)NNC(=O)CSCc1c(Cl)cccc1Cl	none
COc1ccc(N2CCN(C(=O)C(Cc3ccccc3)n3cccc3)CC2)cc1 (centres undefined)	none
Cc1ccc(-c2cc(-c3ccc4c(c3)OCO4)c(C#N)c(N)n2)o1	NadD inh 39 | NadD conf inactive
O=C(N/N=C/c1ccccc1Cl)c1nc2ccc([N+](=O)[O-])cc2c(=O)[nH]1	NadD inh 36 | NadD conf inactive
O=c1oc2ccccc2cc1-c1csc(Nc2nc3c(F)cccc3s2)n1	NadD inh 57 | NadD conf inactive
Cc1cccc(C)c1NC(=O)C(c1ccnc2ccccc12)N1CCN(C)CC1 (centres undefined)	none (no result: NadD inh)
CCc1cc(C(=O)O)c(NC(=O)/C=C/c2ccc(OC)cc2)s1	none
COc1cccc(C(=O)/C=C/Nc2ccc(S(=O)(=O)Nc3onc(C)c3C)cc2)c1	none
O=S(=O)(Nc1ccc2c(c1)nc1n2CCN(Cc2ccccc2)C1)c1ccc(Cl)cc1	NadD inh 32 | NadD conf inactive
Cc1ccc(-c2nn(-c3ccccc3)cc2/C=N/n2c(-c3ccncc3)n[nH]c2=S)cc1	NadD inh 39 | NadD conf inactive
COc1ccc([C@@H]2CC=C(C(=O)O)[C@H](c3ccccc3F)N2S(=O)(=O)c2ccc(C)cc2)cc1OC	none
O=C(c1ccc2snnc2c1)N1CCCCC1	NadD inh 51.7 | NadD conf inactive
O=C(CCCCn1c(=S)[nH]c2ccsc2c1=O)NCc1ccc2c(c1)OCO2	NadD inh 30 | NadD conf inactive
Cc1ccc(-c2csc(C3C(N)=NC(S)=C(C#N)C34CCCCC4)n2)cc1 (centres undefined)	none
O=C(N/N=C/c1ccc2c(c1)OCO2)c1sc2cccc(Cl)c2c1Cl	NadD inh 30 | NadD conf inactive
CCN(CC)S(=O)(=O)c1cc(NC(=O)COC(=O)c2ccc(NC(=O)CC#N)cc2)ccc1C	NadD inh 33 | NadD conf inactive
COc1ccccc1-c1cc2nc(-c3ccccc3)cc(N3CCN(C(=O)c4ccoc4)CC3)n2n1	NadD inh 47 | NadD conf inactive
CCc1cc(C(=O)N2CCCC(N3CCN(c4cccc(C(F)(F)F)c4)CC3)C2)n(C)n1 (centres undefined)	NadD inh 38 | NadD conf inactive
CCOC(=O)Cn1c(=NC(=O)c2cc(-c3cccs3)nc3ccccc23)sc2cc(S(N)(=O)=O)ccc21	NadD inh 55.5 | NadD conf 61.2
S=C(NNc1ccnc2cc(Cl)ccc12)Nc1ccc(Cl)cc1Cl	NadD inh 29.6 | NadD conf inactive
CCOC(=O)C1=C(C(=O)OCC)C2N(Cc3ccc(C#N)cc3)c3ccccc3[C@@]23C[C@@H](C(=O)OC)N(S(=O)(=O)c2ccc(OC)cc2)C3=N1 (some centres undefined)	none (no result: NadD inh)
O=C1CCCc2ccccc2N1Cc1ccc(Cl)cc1Cl	none
CCOc1ccc(CCN2C(=O)C(=O)N([C@@H](Cc3ccccc3)CN3CCC[C@H]3CN3C(=O)C(=O)NC[C@@H]3CC(C)C)C[C@@H]2Cc2ccc(O)cc2)cc1	NadD inh 30 | NadD conf inactive
CN(C)S(=O)(=O)c1cc(NC(=O)CN2CCc3ccccc32)ccc1Cl	NadD inh 39 | NadD conf inactive
COC(=O)Cn1c(=NC(=O)c2cc(-c3cccs3)nc3ccccc23)sc2cc(S(N)(=O)=O)ccc21	NadD inh 30.9 | NadD conf inactive
O=C(N/N=C/c1ccc(O)cc1)c1[nH]c2ccc(Br)cc2c1-c1ccccc1	none
Cc1cc(O)c(/C=N/OCc2ccc(Cl)cc2Cl)c(=O)o1	none
Cc1nn(-c2ccccc2)c(N2CCCC2)c1/C=N/Nc1ccc(S(=O)(=O)Nc2ccccc2)cc1[N+](=O)[O-]	NadD inh 46.8 | NadD conf inactive
COc1ccc(C(C(=O)NC2CCCC2)N(C(=O)c2snc(-c3ccc(F)cc3)c2N)c2cccc(F)c2)cc1 (centres undefined)	NadD inh 39 | NadD conf inactive
CCc1nc2c(OCC(=O)c3ccc(Cl)cc3Cl)cccn2c1N(C)C(=O)c1cccs1	none
CC(C)CNc1cccc2c1S(=O)(=O)N(Cc1cn(Cc3cccc(C(F)(F)F)c3)nn1)Cc1ccccc1O2	none (no result: ARFGAP1 inhibitor, NadD inh, ASAP1 GAP inh)
COC(=O)[C@@H](CC(C)C)CP(=O)(OC)[C@@H](C)NC(=O)OCc1ccccc1 (some centres undefined)	none (no result: ARFGAP1 inhibitor, NadD inh, ASAP1 GAP inh)
CCc1noc2cc(-c3ccccc3)n(C)c(=O)c12	none (no result: NadD inh)
CCN(CC)CCNC(=O)c1ccc(NC(=O)CC(NC(=O)c2ccccc2Cl)c2ccccc2)cc1 (centres undefined)	none
C(=N/n1c2ccccc2c2ccccc21)/c1ccco1	none
COc1ccc(-c2c(-c3ccc4c(c3)OCO4)c3ccccc3n2C)cc1	none
Cc1cc(C)c2nc(NC(=O)c3cccc(S(=O)(=O)N4CCc5ccccc54)c3)sc2c1	NadD inh 44 | NadD conf inactive
O=C1NC[C@H](Cc2ccc(O)cc2)N(C[C@@H]2CCCN2C[C@H](Cc2ccccc2)N2C[C@H](Cc3ccc(O)cc3)N(CC3CCCCCC3)C(=O)C2=O)C1=O	NadD inh 39 | NadD conf inactive
